Here are results for 15 compounds from ChEMBL document CHEMBL1125339, “Copyrine alkaloids: synthesis, spectroscopic characterization, and antimycotic/antimycobacterial activity of A- and B-ring-functionalized sampangines” (1992).

SMILES strings stand for the structures. Converted amounts (≈) assume the structure as drawn.

The test system of one assay is Cryptococcus neoformans. In words: In vitro antifungal activity against Cryptococcus neoformans ATCC 32264.
In assay [1] the test system is Mycobacterium intracellulare. In words: In vitro anti-mycobacterial activity against Mycobacterium intracellular ATCC 23068. The assay is classed as functional. In short, it runs like this: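 Organism grown on Lowenstein-Jensen medium for 48 h at 37 °C. Active compounds from the agar-well screen (1 mg/mL, zone >4 mm) go to 2-fold serial broth dilution in Mueller-Hinton broth. 10 μL loop inoculum per tube, 37 °C for 72 h. MIC is the lowest concentration inhibiting growth. Rifampin is the positive control. Replicate evaluations.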

The test system of a further assay is Candida albicans. In words: In vitro antifungal activity against Candida albicans B311. The assay is classed as functional. The method in brief: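 Cells grown 24 h at 37 °C in Sabouraud dextrose broth, centrifuged, washed and resuspended in 0.9% saline at 10^6 CFU/mL (hemacytometer). MIC by 2-fold serial dilution in yeast nitrogen broth with a 10 μL loop inoculum. Incubation at 37 °C, read at 24 and 48 h. MIC is the lowest inhibitory concentration. Amphotericin B is the control. Replicate evaluations.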

In a further assay the test system is Aspergillus fumigatus. In words: In vitro antifungal activity against Aspergillus fumigatus ATCC 26934. The assay is classed as functional. The method in brief: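 Inoculum is a surface-growth suspension from agar slants in sterile water. Compounds active in the agar-well diffusion screen (1 mg/mL, zone >4 mm) are tested by 2-fold serial dilution in Sabouraud dextrose broth. 10 μL loop inoculum, 30 °C, read at 48 and 72 h. MIC is the lowest growth-inhibiting concentration. Amphotericin B is the control. Replicate evaluations.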

A word on the MIC: it is the smallest concentration in the dilution series that meets the test's criterion for growth inhibition. High values mean a less susceptible organism, low ones a more susceptible organism. `Cc1c2c(nc3ccccc13)C(=O)c1ccccc1C2=O`: the MIC was found to be 25 µg/mL (≈ 91.5 µM) against Cryptococcus neoformans, 1.56 µg/mL (≈ 5.71 µM) in assay [1] and 25 µg/mL (≈ 91.5 µM) in the assay with Candida albicans.
Take `CCOc1nc2c3c(nccc3c1Br)-c1ccccc1C2=O`: the MIC (in the assay on Cryptococcus neoformans; in assay [1]) was 25 µg/mL (≈ 70.4 µM) each time.
With `COc1cnc2c3c(nccc13)-c1ccccc1C2=O`, the MIC against Cryptococcus neoformans stood at 1.56 µg/mL (≈ 5.95 µM); in assay [1], 3.12 µg/mL (≈ 11.9 µM); against Candida albicans, 3.12 µg/mL (≈ 11.9 µM).
In the case of `Nc1cnc2c3c(nccc13)-c1ccccc1C2=O`, the MIC against Cryptococcus neoformans is 25 µg/mL (≈ 101 µM); in the assay with Candida albicans, 100 µg/mL (≈ 404 µM).
As to `[N-]=[N+]=Nc1cnc2c3c(nccc13)-c1ccccc1C2=O`, the MIC in the assay with Cryptococcus neoformans stood at 6.25 µg/mL (≈ 22.9 µM); with Candida albicans, 25 µg/mL (≈ 91.5 µM).
In the case of `O=C1c2ccccc2-c2nccc3c(Br)cnc1c23`, the MIC with Aspergillus fumigatus worked out at 50 µg/mL (≈ 161 µM); in the assay on Cryptococcus neoformans, 0.1 µg/mL (≈ 0.321 µM); in assay [1], 3.12 µg/mL (≈ 10 µM); against Candida albicans it was 3.12 µg/mL (≈ 10 µM).
For `Cc1cnc2c3c(nccc13)C(=O)c1ccccc1-2`, the MIC was 0.78 µg/mL (≈ 3.17 µM) with Aspergillus fumigatus, 0.39 µg/mL (≈ 1.58 µM) in the assay on Cryptococcus neoformans, 0.39 µg/mL (≈ 1.58 µM) in assay [1] and 0.39 µg/mL (≈ 1.58 µM) with Candida albicans.
In the case of `COc1cnc2c3c(nccc13)C(=O)c1ccccc1-2`, the MIC in the assay on Aspergillus fumigatus stood at 0.78 µg/mL (≈ 2.97 µM); against Cryptococcus neoformans, 0.78 µg/mL (≈ 2.97 µM); in assay [1], 1.56 µg/mL (≈ 5.95 µM); against Candida albicans it was 1.56 µg/mL (≈ 5.95 µM).
For `O=C1c2ccccc2-c2nccc3c(Cl)cnc1c23`, the values for the MIC (in the assay with Cryptococcus neoformans; in assay [1]; in the assay on Candida albicans) were 0.1 µg/mL (≈ 0.375 µM), 3.12 µg/mL (≈ 11.7 µM) and 0.39 µg/mL (≈ 1.46 µM), respectively.
Taken in the same sequence, the figures for `CCc1ccnc2c1C(=O)c1ccccc1C2=O` were 3.12 µg/mL (≈ 13.2 µM), 12.5 µg/mL (≈ 52.7 µM) and 100 µg/mL (≈ 421 µM).
For `C[C@@H]1[C@H](O)[C@@H](C)/C=C/C=C/C=C/C=C/C=C/C=C/C=C/[C@H](O[C@@H]2O[C@H](C)[C@@H](O)[C@H](N)[C@@H]2O)C[C@@H]2O[C@](O)(C[C@@H](O)C[C@@H](O)[C@H](O)CC[C@@H](O)C[C@@H](O)CC(=O)O[C@H]1C)C[C@H](O)[C@H]2C(=O)O` [AMPHOTERICIN B], the MIC in the assay on Aspergillus fumigatus was 0.39 µg/mL (≈ 0.422 µM); in the assay on Cryptococcus neoformans, 0.39 µg/mL (≈ 0.422 µM); with Candida albicans, 0.78 µg/mL (≈ 0.844 µM).
For the compound `O=C1c2ccccc2-c2nccc3c2c1nc1ccccc13` [BENZOSAMPANGINE], the MIC was 0.39 µg/mL (≈ 1.38 µM) in the assay on Aspergillus fumigatus, 1.56 µg/mL (≈ 5.53 µM) against Cryptococcus neoformans, 0.39 µg/mL (≈ 1.38 µM) in assay [1] and 0.39 µg/mL (≈ 1.38 µM) in the assay with Candida albicans.
With `Cc1ccnc2c1C(=O)c1ccccc1C2=O` [CLEISTOPHOLINE], the MIC is 100 µg/mL (≈ 448 µM) with Aspergillus fumigatus, 1.56 µg/mL (≈ 6.99 µM) against Cryptococcus neoformans, 12.5 µg/mL (≈ 56 µM) in assay [1] and 12.5 µg/mL (≈ 56 µM) in the assay on Candida albicans.
In assay [1], `CO[C@H]1/C=C/O[C@@]2(C)Oc3c(C)c(O)c4c(O)c(c(/C=N/N5CCN(C)CC5)c(O)c4c3C2=O)NC(=O)/C(C)=C\C=C\[C@H](C)[C@H](O)[C@@H](C)[C@@H](O)[C@@H](C)[C@H](OC(C)=O)[C@@H]1C` [RIFAMPIN] showed an MIC of 0.78 µg/mL (≈ 0.948 µM).
`O=C1c2ccccc2-c2nccc3ccnc1c23` [SAMPANGINE]: the MIC came out at 1.56 µg/mL (≈ 6.72 µM) in the assay on Aspergillus fumigatus, 0.78 µg/mL (≈ 3.36 µM) against Cryptococcus neoformans, 0.78 µg/mL (≈ 3.36 µM) in assay [1] and 1.56 µg/mL (≈ 6.72 µM) against Candida albicans.
